In ChEMBL document CHEMBL4152234, “Aminobenzothiazole derivatives stabilize the thermolabile p53 cancer mutant Y220C and show anticancer activity in p53-Y220C cell lines” (Eur J Med Chem, 2018) one finds fold induction and fold change (FC) data, which are given here for one compound.

Holding throughout (format): cell-based
Assay [1] addresses T1, Cellular tumor antigen p53 (Homo sapiens, UniProt P04637). Put plainly: Activation of p53 in human NUGC4 cells assessed as change in ATM mRNA level at 60 uM after 18 hrs by RT-PCR method relative to control. The settings on record: read-out: FC. The gist of the method: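 p53 signalling qPCR array covering 84 p53 pathway genes. Cells were exposed for 18 h, and compound and control wells both held 0.5% DMSO. Total RNA was extracted and purified. Fold-changes were calculated by the ΔΔCt method against the untreated sample, with β2-microglobulin (B2M) as the housekeeping gene. Each cell line was run in two independent biological replicates.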

Assay [2] addresses T1, Cellular tumor antigen p53. Put plainly: Activation of p53 in human NUGC4 cells assessed as change in NFKB1 mRNA level at 60 uM after 18 hrs by RT-PCR method relative to control. The following applies: read-out: FC. The gist of the method:
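p53-signalling qPCR array (84 pathway genes): cells treated 18 h in 0.5% DMSO, with DMSO-matched controls. Total RNA was extracted and fold-change quantified by the ΔΔCt method with β2-microglobulin (B2M) as housekeeping gene, normalized to the untreated sample. Two independent biological replicates per cell line.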

Assay [3] deals with Cellular tumor antigen p53 (Homo sapiens), P04637 [Y220C]. Put plainly: Activation of p53 Y220C mutant in human NUGC3 cells assessed as change in IGF1R mRNA level at 60 uM after 18 hrs by RT-PCR method relative to control. The gist of the method:
(§1)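 p53 signalling qPCR array covering 84 genes. Cells were exposed for 18 h, with 0.5% DMSO in both compound and control samples. Total RNA was extracted and purified. Fold-changes were calculated by ΔΔCt using β2-microglobulin (B2M) as the housekeeping gene. Two independent biological replicates were run per cell line.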

Assay [4] shares this test system. Put plainly: Activation of p53 Y220C mutant in human NUGC3 cells assessed as change in CHEK1 mRNA level at 60 uM after 18 hrs by RT-PCR method relative to control. The gist of the method:
as §1

For assay [5] the test system is unchanged. Briefly: Activation of p53 Y220C mutant in human NUGC3 cells assessed as change in CCNH mRNA level at 60 uM after 18 hrs by RT-PCR method relative to control. The gist of the method: as §1
Assay [6] concerns the target T1, Cellular tumor antigen p53. Put plainly: Activation of p53 in human NUGC4 cells assessed as change in BTG2 mRNA level at 60 uM after 18 hrs by RT-PCR method relative to control. The settings on record: read-out: FC. The gist of the method: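 p53 signaling qPCR array of 84 p53-pathway genes. Cells were treated in 6-well plates for 18 h with 0.5% DMSO in compound and control samples. Total RNA was extracted and fold-changes were obtained by the ΔΔCt method against untreated control, with β2-microglobulin (B2M) as housekeeping gene. Two independent biological replicates per cell line.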

In assay [7] the test system is Cellular tumor antigen p53 (Homo sapiens), P04637 [Y220C]. Briefly: Activation of p53 Y220C mutant in human NUGC3 cells assessed as change in CHEK2 mRNA level at 60 uM after 18 hrs by RT-PCR method relative to control. The gist of the method: as §1

The structures appear in SMILES notation.

Turning to `CCNC(=O)c1c(O)c(I)c(-n2cccc2)c2sc(N(CC)CC)nc12`, the fold induction at 60 µM in assay [1] came out at 1; in assay [2], 0.8; in assay [6], 0.6. In addition, the fold change (FC) in assay [3] stood at 1.8; in assay [4], 1.2; in assay [5], 1.4; in assay [7], 1.1.
